Assay results reported in ChEMBL document CHEMBL1148839, “Synthesis of new xanthone analogues and their biological activity test--cytotoxicity, topoisomerase II inhibition, and DNA cross-linking study” (Bioorg Med Chem Lett, 2007).

What was measured:
HCT-116 = assay: Cytotoxicity against human HCT116 cells after 4 days by MTT assay; format: functional, cell-based; settings: HCT-116, 96 h
Procedure, shortened: (§1)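 Cells from ATCC seeded at 2-4×10^4 per well, attached overnight in medium with 10% FBS, 37 °C, 5% CO2. On day 1 medium replaced with medium containing graded compound concentrations. On day 4 MTT added (final 0.5 mg/mL), 4 h further incubation, DMSO solubilization, absorbance at 570 nm. IC50 from four-parameter logistic fit; each value average of four experiments.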

MCF7 = assay: Cytotoxicity against human MCF7 cells after 4 days by MTT assay; format: functional, cell-based; settings: MCF7, 96 h; procedure, shortened: as §1
MDA-MB-231 = assay: Cytotoxicity against human MDA-MB-231 cells after 4 days by MTT assay; format: functional, cell-based; settings: MDA-MB-231, 96 h; procedure, shortened: as §1
HeLa = assay: Cytotoxicity against human HeLa cells after 4 days by MTT assay; format: functional, cell-based; settings: 96 h; procedure, shortened: as §1
LNCaP = assay: Cytotoxicity against human LnCap cells after 4 days by MTT assay; format: functional, cell-based; settings: 96 h; procedure, shortened: as §1
Homo sapiens = species: Homo sapiens; assay: Inhibition of human topoisomerase 2-mediated DNA relaxation at 100 uM relative to etoposide
Procedure, shortened: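 Relaxation assay: supercoiled pBR322 plasmid DNA (0.3 µg) incubated with 0.2 unit human topoisomerase II and compound (20 and 100 µM), 37 °C, 30 min. Etoposide as positive control. Inhibition ratio calculated from gel band densitometry.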

Escherichia coli = assay: Effect on pBR322 DNA cross linking activity after 1 hr
Procedure, shortened: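 Linearized pBR322 DNA (0.5 µg) incubated with compound at 0, 10, 50, 100, 200 µM for 1 h at room temperature in 10 mM Tris-HCl pH 7.5. Run on 1.2% alkaline agarose gel (40 mM NaOH, 1 mM EDTA running buffer), neutralized, ethidium bromide stained, UV visualized.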

SMILES	IC50 (HCT-116)	IC50 (MCF7)	IC50 (MDA-MB-231)	IC50 (HeLa)	IC50 (LNCaP)	inhibition (Homo sapiens)	Activity (Escherichia coli)
COc1cccc2c(=O)c3c(O)cc(OCC(O)CCl)cc3oc12 (configuration not stated)	31.4 µM	> 100 µM	81.4 µM	60.3 µM	> 100 µM	–	–
COc1cccc2c(=O)c3c(O)cc(OCC4CO4)cc3oc12 (configuration not stated)	> 100 µM	> 100 µM	> 100 µM	> 100 µM	> 100 µM	–	–
O=c1c2ccccc2oc2cc(OCC(O)CCl)cc(O)c12 (configuration not stated)	> 100 µM	> 100 µM	> 100 µM	> 100 µM	> 100 µM	–	–
COc1cccc2c1C(=O)c1c(O)c3c(c(O)c1C2=O)C[C@@](O)(C(=O)CO)C[C@@H]3O[C@H]1C[C@H](N)[C@H](O)[C@H](C)O1 [DOXORUBICIN]	7.7 µM	–	17.6 µM	3.3 µM	4.6 µM	–	–
O=c1c2ccccc2oc2cc(OCC(O)CBr)cc(O)c12 (configuration not stated)	16.9 µM	53.5 µM	76.3 µM	98.1 µM	64.4 µM	57%	–
O=c1c2ccccc2oc2cc(OCC3CO3)cc(OCC3CO3)c12 (configuration not stated)	10.2 µM	3.2 µM	12.8 µM	23.3 µM	9 µM	100%	Dose-dependent effect
COc1cccc2c(=O)c3c(O)cc(OCC(O)CBr)cc3oc12 (configuration not stated)	> 100 µM	97.8 µM	99.8 µM	> 100 µM	> 100 µM	–	–
O=c1c2ccccc2oc2cc(OCC3CO3)cc(O)c12 (configuration not stated)	80.8 µM	68.4 µM	> 100 µM	68.7 µM	93.1 µM	–	–
